High-throughput results as filed in PubChem.
The list is not random: actives were taken first. Their share in the collection is about 1.8%.
Platelet DG rel: modulates dense granule release in human platelets; inhibition, %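 (compounds screened at 7.5 µM in platelet-rich plasma)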; AID 1663; human platelet-rich plasma, SFLLRN dense granule ATP release, luminescence; hit rate 0.22% among 300,000;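 active = mean replicate score, as percent of positive control, at or above 50; inconclusive = mean below 50 but at least one replicate at or above 50; inactive = mean and every replicate below 50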
Rce1 inh: blocks yeast Ras-converting enzyme. AID 2563. yeast membranes, quenched prenylated peptide cleavage fluorescence. calls only. hit rate 0.27% among 290,000. Q03530;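 active = fall in fluorescence gain of 50% or more versus controls, with final raw signal at or below 3038400; inconclusive = same 50% fall but final raw signal above 3038400; inactive = fall in fluorescence gain under 50%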;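 also: plate controls were neutral control wells for no effect and wells lacking membranes for full effect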
Runt-CBFb FRET: blocks binding of human RUNX1 Runt domain to CBFb | hit rate 0.46% among 220,000 | Q01196+Q13951 | AID 1496 | inhibition, % at 20 µM | Cerulean-Runt/Venus-CBFb FRET ratio 530/480, 1 h;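 active = inhibition over about 50% at 20 µM in the single-dose screen, limit read from the data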;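 also: 0% = DMSO wells and 100% = excess unlabeled CBFb competitor control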
Target sequence (Q01196 whole entry, looked up, the tested form may be a part): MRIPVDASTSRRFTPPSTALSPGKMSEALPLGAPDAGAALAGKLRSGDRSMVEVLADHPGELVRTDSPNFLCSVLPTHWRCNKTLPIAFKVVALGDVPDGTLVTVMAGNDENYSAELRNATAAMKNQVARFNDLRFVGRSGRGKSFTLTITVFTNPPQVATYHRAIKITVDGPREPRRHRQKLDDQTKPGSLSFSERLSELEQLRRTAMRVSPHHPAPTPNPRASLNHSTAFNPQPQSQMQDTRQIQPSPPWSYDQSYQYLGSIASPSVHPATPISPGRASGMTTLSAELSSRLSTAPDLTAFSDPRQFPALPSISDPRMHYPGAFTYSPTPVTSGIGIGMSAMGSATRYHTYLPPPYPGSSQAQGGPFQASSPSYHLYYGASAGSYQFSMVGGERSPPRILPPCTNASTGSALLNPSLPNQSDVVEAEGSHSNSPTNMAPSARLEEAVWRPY
Target sequence (Q13951 whole entry, looked up, the tested form may be a part): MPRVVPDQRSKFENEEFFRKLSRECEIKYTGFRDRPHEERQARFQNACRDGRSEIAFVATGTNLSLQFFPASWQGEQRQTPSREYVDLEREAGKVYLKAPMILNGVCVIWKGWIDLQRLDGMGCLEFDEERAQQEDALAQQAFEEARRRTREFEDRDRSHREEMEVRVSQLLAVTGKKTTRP
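Assay system: Cerulean-tagged RUNX1 Runt domain (FRET donor) fusion protein / Amount: 100 nM each of Venus-CBFb and Cerulean-Runt domain / Medium: Tris buffer pH 7.5 with salts and BSA / Also added: Venus-CBFb 100 nM / Schedule: 1 h complex formation plus 1 h compound treatment, room temperature / Signal: FRET fluorescence / Read-out: loss of energy transfer signal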
RanGTP-Imp inh: inhibitors of RanGTP-importin-beta interaction, primary screen, biochemical, FRET, CFP-Ran, YFP-importin-beta, homogeneous; hit rate 1.1% among 300,000; cell-free CFP-Ran/YFP-importin-beta FRET ratio; AID 2216; inhibition, % (concentration not given with the values);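 active = more than half of the replicate wells show a fall in the fluorescence ratio signal beyond about 16%, limit read from the data, passing the limit was not always enough; inconclusive = exactly half of the replicate wells pass the set limit; inactive = fewer than half of replicates pass the limit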;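 also: 0% = DMSO wells and 100% = Ran loaded with GDP instead of GTP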
Runt-SMMHC FRET: inhibitors of human RUNX1 Runt domain binding to CBFb-SMMHC. Q01196+Q13951. Cerulean-Runt/Venus-CBFb-SMMHC FRET ratio 530/480, 1 h. inhibition, % at 20 µM. hit rate 0.74% among 220,000. AID 1434;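 active = mean inhibition across duplicate retests at 20 µM reaching about 50%, limit read from the data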;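 also: 0% = DMSO wells and 100% = wells with excess untagged CBFb-SMMHC; inhibitors lower the FRET ratio by blocking Runt binding to CBFb-SMMHC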
The depositor's hits bear a star; i = inactive; u = inconclusive; x = no result shown; + = active, no number.

SMILES	Platelet DG rel	Rce1 inh	Runt-CBFb FRET	RanGTP-Imp inh	Runt-SMMHC FRET
COc1ccc(N(C(=O)c2snc(C(N)=O)c2N)C(C(=O)NCC2CCCO2)c2ccc3ncccc3c2)cc1OC (stereo not given)	x	i	x	-2.1	x
CSCC[C@H](N)C(=O)N1CCC(C(=O)N[C@@H](C)C(=O)NCc2ccc(F)cc2)CC1	3.7	i	x	1.7	x
COc1cc(/C=C(\C#N)C(=O)NC(C)C)cc(Cl)c1O	-2.5	i	32.9	-3.4	63.3*
N#Cc1c2c(c(NCCOCCO)n3c1nc1ccccc13)CCCC2	2.0	i	39.2	-3.6	84.6*
CCOC(=O)C1(Cc2cccc(OC)c2)CCN(Cc2cnc(SC)nc2)CC1	-9.0	i	4.0	67.7*	6.6
CC(C)(C)c1cc(CP(=O)(c2ccccc2)c2ccccc2)cc(C(C)(C)C)c1O	-4.1	i	x	3.0	x
O=c1[nH]c2ccc(S(=O)(=O)N3CCN(C4CCCCC4)CC3)cc2[nH]c1=O	-4.5	+	0.7	-1.4	-1.0
CC(OC(=O)c1cccc(O)c1)C(=O)N(C)Cc1ccccc1 (stereo not given)	2.6	i	x	7.0	x
CC(=O)Nc1cc2ccccc2oc1=O	-3.8	i	-0.4	2.0	1.5
Cc1c(OCC(=O)NCC(O)c2ccccc2)ccc2c3c(c(=O)oc12)CCCC3 (stereo not given)	8.2	i	x	-0.7	x
CCCC(=O)Nc1ccc(Br)c(Cl)c1	-3.0	i	0.5	-3.0	1.5
CCOc1ccc(S(=O)(=O)N(CC(=O)N2CCC(C(N)=O)CC2)c2ccc(F)cc2)cc1	11.5	i	x	26.9*	x
Nc1ccc(O)c(-c2nc3ccccc3s2)c1	9.8	i	7.6	24.8*	28.1
Cc1ccsc1CN(C(=O)c1ccccc1)C1CCS(=O)(=O)C1 (stereo not given)	13.8	i	x	-1.0	x
Cc1ccccc1OCC(=O)NCCCNC(=O)c1ccncc1	-2.4	i	x	0.7	x
Cc1ccc(-n2c([S-])c(C(=O)Nc3ccc(OC(F)F)cc3)[n+]3ccc(C(=O)NCCO)cc23)cc1C	5.0	i	13.3	7.5	14.8
CCOC(=O)N1CC=C2C(C#N)=C(N)C(C#N)(C#N)[C@H](c3ccc(OCC)c(OCC)c3)[C@H]2C1	4.4	i	1.1	0.9	6.1
Cc1ccccc1CNC(=O)c1ccc(CSCc2ccccc2)cc1	9.8	i	-1.9	-10.9	2.9
CC1CCN(Cc2cc(=O)oc3cc4c(cc23)CCCC4)CC1	-2.2	i	-2.3	u	0.5
CCOC(=O)c1c(C)c(-c2ccccc2)n(CC(=O)N2CCCC2)c1C	55.7*	i	0.2	-0.9	1.1
CN(C)CCN(C(=O)c1ccc2ccccc2c1)c1nc2ccc(Br)cc2s1	-11.9	+	x	9.8	x
O=C(NC1CCCCCC1)c1cc2c(=O)n3ccccc3nc2s1	30.2	i	x	u	x
CCOC(=O)C1C(c2ccc(OC)cc2)N(C)OC1(O)C(F)(F)F (stereo not given)	-3.4	i	-0.5	21.7*	2.0
Nc1nonc1-n1nnc(C(=O)N/N=C/c2cccc(Cl)c2)c1CSc1ccc(Cl)cc1	7.7	+	x	1.5	-2.0
O=C(Nc1nc2c(F)cccc2s1)C1CC1	-7.7	i	x	u	x
SMILES	Platelet DG rel	Rce1 inh	Runt-CBFb FRET	RanGTP-Imp inh	Runt-SMMHC FRET
Cc1cc(=O)[nH]c(Nc2cccc(C(F)(F)F)c2)n1	-6.1	i	-2.0	5.4	-4.4
COC(=O)Cn1c(=O)c2c(n(Cc3ccccc3)c1=O)N/C(=C/c1ccc(OC)cc1)C2=O	-1.9	i	-20.1	20.5*	30.1
O=S(=O)(c1ccccc1)c1cnn2c(C(F)(F)F)cc(-c3ccccc3)nc12	-3.3	i	3.3	-3.0	13.7
Cc1cccn2c(=O)c3cc(C(=O)NCc4ccco4)c(=N)n(CCc4ccccc4)c3nc12	x	x	11.6	x	79.3*
CC(OC(=O)/C(C#N)=C/c1ccc(N(C)C)cc1)C(=O)N(C)Cc1ccccc1 (stereo not given)	18.4	i	x	80.9*	x
CCCS(=O)(=O)c1cnc(C2COc3ccccc3O2)nc1N (stereo not given)	66.4*	i	x	1.1	x
CCCCn1c(/C=N/Nc2nc3ccccc3[nH]2)nc2ccccc21	3.7	i	-2.5	0.7	-4.0
Cc1ccc2nc3nc(NCC4CCCO4)c(C(=O)NC4CCCC4)cc3c(=O)n2c1 (stereo not given)	2.1	i	19.2	180.6*	63.2*
Cc1nc(C/C(=N\N)c2ccc(O)cc2O)cs1	-12.2	i	-15.0	9.1	-139.2
Cc1cc(/C=C2\SC(=S)N(Cc3ccco3)C2=O)c(C)n1-c1cccnc1	-7.4	i	-32.3	21.0*	-163.2
Cc1ccc(N2CC(C(=O)N3CCC(C(=O)NCCCOC(C)C)CC3)CC2=O)cc1 (stereo not given)	0.0	i	x	2.7	x
COc1cc2c(cc1OC)C(C)N(C(=O)CCNC(=O)c1ccccc1)CC2 (stereo not given)	-19.5	+	x	4.3	x
CCn1nc(NC(=O)Cc2ccc(OC)cc2)c2cc3cc(C)ccc3nc21	-0.5	i	22.0	18.9*	38.9
COC(=O)c1ccc(NC(=O)c2ccccc2C(=O)Nc2ccc(C(=O)OC)cc2)cc1	0.1	i	x	-1.5	x
COCCn1c(-c2ccco2)nc2nc3ccccc3nc21	-0.9	u	7.7	19.5*	65.6*
O=C(O)/C=C/C(=O)c1ccc2c(c1)CCc1ccccc1-2	5.5	i	x	-0.8	x
C=CCc1cccc(/C=N/NC(=O)c2ccccc2OC)c1O	5.1	i	2.0	39.2*	2.2
COc1cc(C2C(C(=O)/C=C/c3ccccc3)=C(O)C(=O)N2c2ccccn2)ccc1O (stereo not given)	-0.9	i	-3.2	-2.9	-21.2
CCCCN(C)CC(O)Cn1cc(/C=C/C(=O)c2cccs2)c2ccccc21 (stereo not given)	-3.6	i	-103.9	-26.5	-61.8
COc1ccc(/C(N)=N/OC(=O)Cc2ccc(OC)c(OC)c2)cc1	-2.7	i	-0.9	3.0	-8.0
CC(=O)Nc1ccc2nc(NC(=O)c3cccs3)sc2c1	86.3*	i	1.3	1.7	-0.3
N#CC1=C(N)Oc2cc(O)ccc2C1c1cccs1 (stereo not given)	-1.4	i	-15.5	1.2	-53.4
O=C(Nc1cccc(O)c1)c1cc(-c2ccc3c(c2)OCO3)on1	95.1*	i	x	1.2	x
COC(=O)C1CCCN1S(=O)(=O)c1ccc2ccccc2c1 (stereo not given)	3.0	+	-1.7	0.9	-5.0
CCCCC(=O)Nc1nn(CC)c2nc3c(C)cccc3cc12	-1.3	i	x	36.8*	x
O=C(O)c1cc(-c2ccc(Br)s2)nc2ccccc12	2.8	i	x	18.4*	x
O=C(Nc1nccs1)c1ccc(S(=O)(=O)N2CCOCC2)cc1	-5.8	i	1.5	-2.8	3.4
